Activity calls are given as the source filed them. The rule behind the calls is not given here.
How the values were obtained:
[1] = Therapeutic index, ratio of cytotoxic TC50 for mouse HT22 cells to neuroprotective PD50 for mouse HT22 cells; assay type: cell-based, HT-22; conditions: read-out: TI
[2] = Neurotoxicity in mouse HT22 cells assessed as cell viability after 24 hrs by MTS assay; assay type: toxicity, cell-based, HT-22; conditions: read-out: TC50
Procedure, shortened: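 HT22 cells were seeded at 5.0 × 10^3 per well, cultured overnight, and treated with a range of compound concentrations without glutamate for 24 h. MTS was added for 2 h and absorbance read at 490 nm. Viability was expressed as percent of untreated cells, and TC50 was fit from titration curves (7- or 12-point, n = 3–4).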

HT-22 [3] = assay: Neuroprotective activity in mouse HT22 cells assessed as prevention from glutamate-induced oxidative cell death by MTS assay; assay type: functional
Procedure, shortened: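 HT22 cells grown in high-glucose DMEM with 10% FBS and antibiotic-antimycotic at 37°C, 5% CO2. Seeded at 5.0 × 10^3 cells/well overnight, then given 10 mM glutamate (final) plus compound from DMSO stock. MTS added 24 h after treatment, 2 h at 37°C, A490 read. Viability taken as % of untreated cells. PC50 from 12-point titrations; experiments repeated at least four times.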

HT-22 [4] = assay: Neuroprotective activity in mouse HT22 cells assessed as prevention from tBuOOH-induced oxidative cell death after 3 hrs by MTS assay; assay type: functional, cell-based
Procedure, shortened: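 HT22 cells were seeded at 5.0 × 10^3 per well and cultured overnight, then exposed to 50 μM t-BuOOH (final) plus compound for 3 h. Medium was removed, cells were washed with HBSS and returned to normal medium. MTS was added 24 h after initial treatment, absorbance was read at 490 nm after 2 h, and viability was expressed as percent of untreated cells.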

HT-22 [5] = assay: Antioxidant activity in mouse HT22 cells assessed as prevention of glutamate-induced GSH depletion at 5 uM; assay type: functional, cell-based
Procedure, shortened: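 HT22 cells were exposed to 10 mM glutamate plus compound (DMSO stock) for 8 h. Total glutathione (reduced plus oxidized) in the supernatant of the cell homogenate was measured with a glutathione reductase enzymatic recycling kit. GSH reacts with DTNB to give TNB, read at 405 nm.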

HT-22 [6] = assay: Neuroprotective activity in mouse HT22 cells assessed as reduction of glutamate-induced mitochondrial fragmentation at 250 nM after 8 hrs by Mitotracker DR staining-based fluorescence microscopic analysis; assay type: functional, cell-based
Procedure, shortened: (§1)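 HT22 cells were given 10 mM glutamate plus compound for 8 h, then co-stained with MitoSOX Red (5 μM final) and Mitotracker Deep Red (10 nM final) for 20 min. Cells were washed twice with HBSS and imaged live by fluorescence microscopy in HBSS.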

HT-22 [7] = assay: Antioxidant activity in mouse HT22 cells assessed as upregulation of HO1 gene expression at 250 nM after 16 hrs by qRT-PCR analysis in the absence of glutamate; assay type: functional, cell-based
Procedure, shortened: (§2)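 HT22 cells were seeded at 3.0 × 10^5 per well and cultured overnight, then treated with or without 10 mM glutamate plus compound (DMSO stock) for 16 h. Cells were trypsinized and washed in cold Ca/Mg-free HBSS. HO-1 and NQO-1 mRNA were measured by qRT-PCR with β2-microglobulin as reference gene, and fold change was calculated by the Livak method.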

HT-22 [8] = assay: Antioxidant activity in mouse HT22 cells assessed as upregulation of HO1 protein expression 8 hrs by Western blotting analysis; assay type: functional, cell-based
[9] = molecular target: Dynamin-1-like protein (Mus musculus) (UniProt Q8K1M6); assay: Inhibition of glutamate-induced decrease in DRP1 phosphorylation at serine 637 in mouse HT22 cells at 500 nM after 16 hrs by Western blotting analysis; assay type: cell-based; conditions: HT-22
Sequence of Dynamin-1-like protein (Mus musculus) (Q8K1M6 whole entry): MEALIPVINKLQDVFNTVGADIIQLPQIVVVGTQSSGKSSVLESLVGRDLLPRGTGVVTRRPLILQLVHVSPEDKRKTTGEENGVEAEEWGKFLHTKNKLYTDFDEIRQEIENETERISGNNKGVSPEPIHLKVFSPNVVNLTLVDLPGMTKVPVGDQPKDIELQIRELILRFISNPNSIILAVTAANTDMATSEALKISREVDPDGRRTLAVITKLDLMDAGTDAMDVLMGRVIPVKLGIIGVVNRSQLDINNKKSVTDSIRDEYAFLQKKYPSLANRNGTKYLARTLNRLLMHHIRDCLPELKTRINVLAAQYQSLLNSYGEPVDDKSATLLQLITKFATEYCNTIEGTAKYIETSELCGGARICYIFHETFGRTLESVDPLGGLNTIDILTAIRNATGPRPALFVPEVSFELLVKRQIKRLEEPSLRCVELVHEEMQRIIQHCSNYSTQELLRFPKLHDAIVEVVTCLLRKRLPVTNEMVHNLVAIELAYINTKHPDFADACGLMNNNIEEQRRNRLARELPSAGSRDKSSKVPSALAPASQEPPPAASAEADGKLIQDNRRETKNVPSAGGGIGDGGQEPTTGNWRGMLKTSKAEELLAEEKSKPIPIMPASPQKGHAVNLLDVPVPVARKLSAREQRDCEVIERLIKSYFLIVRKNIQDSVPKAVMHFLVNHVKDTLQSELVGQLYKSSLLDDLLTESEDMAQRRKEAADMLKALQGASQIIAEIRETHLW
Procedure, shortened: (§3)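 HT22 cells were treated with 10 mM glutamate plus compound for 16 h, harvested, and lysed in low-salt buffer (50 mM Tris-HCl pH 7.4, 150 mM NaCl, 10% glycerol, Triton X-100, protease/phosphatase inhibitors) for 30 min with a brief sonication. Lysates were run on 4–12% gels and immunoblotted for phospho-Drp1 Ser637, total Drp1, PGAM5, actin and α-tubulin, then analyzed by densitometry.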

HT-22 [10] = assay: Antioxidant activity in mouse HT22 cells assessed as reduction in glutamate-induced upregulation of HO1 gene expression at 250 nM after 16 hrs by qRT-PCR analysis relative to glutamate-treated control; assay type: functional, cell-based; procedure, shortened: as §2
HT-22 [11] = assay: Antioxidant activity in mouse HT22 cells assessed as prevention of glutamate-induced intracellular accumulation of free radicals at 250 nM after 8 hrs by spectrofluorometric analysis; assay type: functional, cell-based
Procedure, shortened: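 HT22 cells were seeded at 5.0 × 10^3 per well and cultured overnight, then given 10 mM glutamate plus compound for 8 h. Rho123 was added at 5 μM final for 20 min, cells were washed twice with HBSS, and oxidized Rho123 fluorescence was read at 500 nm excitation and 536 nm emission.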

HT-22 [12] = assay: Neuroprotective activity in mouse HT22 cells assessed as reduction of glutamate-induced mitochondrial superoxide generation at 250 nM after 8 hrs by MitoSOX RED staining-based fluorescence microscopic analysis; assay type: functional, cell-based; procedure, shortened: as §1
HT-22 [13] = assay: Antioxidant activity in mouse HT22 cells assessed as upregulation of NQO1 gene expression at 250 nM after 16 hrs by qRT-PCR analysis in the absence of glutamate; assay type: functional, cell-based; procedure, shortened: as §2
[14] = test system: Radical scavenging activity; assay: Antioxidant activity assessed as DPPH free radical scavenging activity at 20 uM; assay type: functional
Procedure, shortened: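 Test agents at 20 μM final, added to 100 μM DPPH in methanol; absorbance at 517 nm monitored immediately for 10 min. Trolox and ascorbic acid served as positive controls, and the rate of absorbance loss was taken as antioxidant potency.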

HT-22 [15] = assay: Antioxidant activity in mouse HT22 cells assessed as reduction in glutamate-induced upregulation of HO1 gene expression at 250 nM after 16 hrs by qRT-PCR analysis relative to untreated control; assay type: functional, cell-based; procedure, shortened: as §2
[16] = molecular target: T1, Serine/threonine-protein phosphatase PGAM5, mitochondrial (Mus musculus) (UniProt Q8BX10); assay: Inhibition of glutamate-induced increase in lower band of PGAM5 in mouse HT22 cells at 500 nM after 16 hrs by Western blotting analysis; assay type: cell-based; conditions: HT-22; procedure, shortened: as §3
T1 sequence (whole entry): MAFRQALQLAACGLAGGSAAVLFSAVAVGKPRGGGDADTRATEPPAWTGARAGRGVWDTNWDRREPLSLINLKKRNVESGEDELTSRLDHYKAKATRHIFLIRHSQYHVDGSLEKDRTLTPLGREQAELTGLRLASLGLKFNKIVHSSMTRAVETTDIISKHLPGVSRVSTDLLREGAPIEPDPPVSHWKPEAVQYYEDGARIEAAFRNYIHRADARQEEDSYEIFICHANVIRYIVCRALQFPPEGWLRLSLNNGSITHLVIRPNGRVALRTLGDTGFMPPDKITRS

HT-22 [17] = assay: Antioxidant activity in mouse HT22 cells assessed as upregulation of NQO1 protein expression 8 hrs by Western blotting analysis; assay type: functional, cell-based
HT-22 [18] = assay: Antioxidant activity in mouse HT22 cells assessed as reduction in glutamate-induced upregulation of NQO1 gene expression at 250 nM after 16 hrs by qRT-PCR analysis relative to glutamate-treated control; assay type: functional, cell-based; procedure, shortened: as §2

Row | Structure (SMILES) | selectivity ratio [1] | CC50 at 24 h [2] [µM] | PD50 (HT-22 [3]) [nM] | further results
1 | O=C1C=C(NCc2ccccn2)C(=O)c2ccccc21 | 54 | 50 |  | 
2 | O=C1C=C(NCc2cccc(C(F)(F)F)c2)C(=O)c2ccccc21 | > 2220 | > 100 | 45 | 
3 | O=C1C=CC(=O)c2ccccc21 [NAPHTHOQUINONE] | 12 | 19 |  | 
4 | O=C1C=C(NC2CCCC2)C(=O)c2ccccc21 | 108 | 44 |  | 
5 | CCNC1=CC(=O)c2ccccc2C1=O | 106 | 81 |  | 
6 | COC1=C(OC)C(=O)C(C/C=C(\C)CC/C=C(\C)CC/C=C(\C)CC/C=C(\C)CC/C=C(\C)CC/C=C(\C)CC/C=C(\C)CC/C=C(\C)CC/C=C(\C)CCC=C(C)C)=C(C)C1=O |  |  |  | Activity (HT-22 [4]): inactive
7 | CC1=CC(=O)c2ccccc2C1=O [MENADIONE] | 24 | 19 | 797 | 
8 | O=C1C=C(NCc2ccc(Cl)cc2)C(=O)c2ccccc21 | > 1700 | > 100 | 59 | 
9 | COC1=C(OC)C(=O)C(CCCCCCCCCCO)=C(C)C1=O |  |  |  | Activity (HT-22 [5]): inactive
10 | CC(C)NC1=CC(=O)c2ccccc2C1=O | 27 | 46 |  | 
11 | CC1=C(C)C(=O)c2ccccc2C1=O | 254 | 30 |  | 
12 | CC(C)=CCC/C(C)=C/CC/C(C)=C/CC/C(C)=C/CC1=C(C)C(=O)c2ccccc2C1=O [MENATETRENONE] |  | > 100 | 432 | Activity (HT-22 [6]): Active; Activity (HT-22 [7]): inactive; Activity (HT-22 [8]): inactive; inhibition [9]: Active; Activity (HT-22 [4]): Active; Activity (HT-22 [10]): Active; Activity (HT-22 [11]): Active; Activity (HT-22 [12]): Active; Activity (HT-22 [13]): inactive; Activity [14]: inactive; Activity (HT-22 [15]): inactive; inhibition [16]: Active; Activity (HT-22 [17]): inactive; Activity (HT-22 [18]): inactive
13 | O=C1C=C(NCc2ccncc2)C(=O)c2ccccc21 | 1110 | 80 | 72 | 
14 | O=C1C=C(NCC2CCCCC2)C(=O)c2ccccc21 | > 1850 | > 100 | 54 | 
15 | CN(Cc1ccccc1)C1=CC(=O)c2ccccc2C1=O | 781 | > 100 |  | 
16 | CNC1=CC(=O)c2ccccc2C1=O | 74 | > 100 |  | 
17 | O=C1C=C(O)C(=O)c2ccccc21 [LAWSONE] | 100 | > 100 |  | 
